Where “and” joins values, the source holds several entries; their conditions need not be identical. Identical values can stand only once.
How the values were obtained:
Mus musculus [1] = test: Urinary Metabolic (3-hydroxy-N-methylacetaminophen) profile in the mouse 24 hr after dose of 3 mmol/kg of the compound; format: ADME, organism-based, Urine; conditions: in vivo
Mus musculus [2] = test: Time course of Distribution of Radioactivity in Mice Liver after 3 mmol/kg dose of the Compound after 3 h; format: ADME, organism-based; conditions: in vivo
Method in brief: (§1)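 Groups of 12 mice given [acetyl-14C]-labelled drug ip, 3 mmol/kg (0.45 mCi/mmol), housed individually with urine/feces separation. Four killed at each of 1, 3 and 24 h by exsanguination. Tissues (~100 mg) digested in Soluene 350; blood digested and peroxide-bleached; feces freeze-dried, rehydrated, digested and bleached. Scintillation counting; nmol equiv/mg tissue or per mL blood/urine, means ± SE (N = 4).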

Mus musculus [3] = test: Time course of Distribution of Radioactivity in Mice kidney after 3 mmol/kg dose of the Compound after 1 h; format: ADME, organism-based; conditions: in vivo; method in brief: as §1
Mus musculus [4] = test: Time course of Distribution of Radioactivity in Mice kidney after 3 mmol/kg dose of the Compound after 24 h; format: ADME, organism-based; conditions: in vivo; method in brief: as §1
Mus musculus [5] = test: Time course of Distribution of Radioactivity in Mice kidney after 3 mmol/kg dose of the Compound after 3 h; format: ADME, organism-based; conditions: in vivo; method in brief: as §1
Mus musculus [6] = test: Urinary Metabolic (3-methoxy-N-methylacetaminophen) profile in the mouse 24 hr after dose of 3 mmol/kg of the compound; format: ADME, organism-based, Urine; conditions: in vivo
Mus musculus [7] = test: Urinary Metabolic (Acetaminophen) profile in the mouse 24 h after dose of 3 mmol/kg of the compound; format: ADME, organism-based, Urine; conditions: in vivo
Mus musculus [8] = test: Urinary Metabolic (N-methylacetaminophen) profile in the mouse 24 hr after dose of 3 mmol/kg of the compound; format: ADME, organism-based, Urine; conditions: in vivo
Mus musculus [9] = test: Time course of Distribution of Radioactivity in Mice brain after 3 mmol/kg dose of the Compound after 1 h; format: ADME, organism-based; conditions: in vivo; method in brief: as §1
Mus musculus [10] = test: Time course of Distribution of Radioactivity in Mice brain after 3 mmol/kg dose of the Compound after 24 h; format: ADME, organism-based; conditions: in vivo; method in brief: as §1
Mus musculus [11] = test: Time course of Distribution of Radioactivity in Mice brain after 3 mmol/kg dose of the Compound after 3 h; format: ADME, organism-based; conditions: in vivo; method in brief: as §1
Mus musculus [12] = test: Time course of Distribution of Radioactivity in Mice feces after 3 mmol/kg dose of the Compound after 1 hr; format: ADME, organism-based; conditions: in vivo; method in brief: as §1
Mus musculus [13] = test: Time course of Distribution of Radioactivity in Mice feces after 3 mmol/kg dose of the Compound after 24 h; format: ADME, organism-based; conditions: in vivo; method in brief: as §1
Mus musculus [14] = test: Time course of Distribution of Radioactivity in Mice feces after 3 mmol/kg dose of the Compound after 3 h; format: ADME, organism-based; conditions: in vivo; method in brief: as §1
Mus musculus [15] = test: Time course of Distribution of Radioactivity in Mice intestine after 3 mmol/kg dose of the Compound after 24 h; format: ADME, organism-based; conditions: in vivo; method in brief: as §1
Mus musculus [16] = test: Time course of Distribution of Radioactivity in Mice intestine after 3 mmol/kg dose of the Compound after 3 h; format: ADME, organism-based; conditions: in vivo; method in brief: as §1
Mus musculus [17] = test: Time course of Distribution of Radioactivity in Mice intestine after 3 mmol/kg dose of the Compound after 1 h; format: ADME, organism-based; conditions: in vivo; method in brief: as §1
Mus musculus [18] = test: Time course of Distribution of Radioactivity in Mice lungs/heart after 3 mmol/kg dose of the Compound after 1 h; format: ADME, organism-based, Lung; conditions: in vivo; method in brief: as §1
Mus musculus [19] = test: Time course of Distribution of Radioactivity in Mice lungs/heart after 3 mmol/kg dose of the Compound after 24 h; format: ADME, organism-based, Lung; conditions: in vivo; method in brief: as §1
Mus musculus [20] = test: Time course of Distribution of Radioactivity in Mice lungs/heart after 3 mmol/kg dose of the Compound after 3 h; format: ADME, organism-based, Lung; conditions: in vivo; method in brief: as §1
Mus musculus [21] = test: Time course of Distribution of Radioactivity in Mice spleen after 3 mmol/kg dose of the Compound after 1 h; format: ADME, organism-based; conditions: in vivo; method in brief: as §1
Mus musculus [22] = test: Time course of Distribution of Radioactivity in Mice spleen after 3 mmol/kg dose of the Compound after 24 h; format: ADME, organism-based; conditions: in vivo; method in brief: as §1
Mus musculus [23] = test: Time course of Distribution of Radioactivity in Mice spleen after 3 mmol/kg dose of the Compound after 3 h; format: ADME, organism-based; conditions: in vivo; method in brief: as §1
Mus musculus [24] = test: Time course of Distribution of Radioactivity in Mice stomach after 3 mmol/kg dose of the Compound after 1 h; format: ADME, organism-based; conditions: in vivo; method in brief: as §1
Mus musculus [25] = test: Time course of Distribution of Radioactivity in Mice stomach after 3 mmol/kg dose of the Compound after 24 h; format: ADME, organism-based; conditions: in vivo; method in brief: as §1
Mus musculus [26] = test: Time course of Distribution of Radioactivity in Mice Liver after 3 mmol/kg dose of the Compound after 1 h; format: ADME, organism-based; conditions: in vivo; method in brief: as §1
Mus musculus [27] = test: Time course of Distribution of Radioactivity in Mice Urine after 3 mmol/kg dose of the Compound after 1 h; format: ADME, organism-based; conditions: in vivo; method in brief: as §1
Mus musculus [28] = test: Time course of Distribution of Radioactivity in Mice Urine after 3 mmol/kg dose of the Compound after 24 h; format: ADME, organism-based; conditions: in vivo; method in brief: as §1
Mus musculus [29] = test: Time course of Distribution of Radioactivity in Mice Urine after 3 mmol/kg dose of the Compound after 3 h; format: ADME, organism-based; conditions: in vivo; method in brief: as §1
Mus musculus [30] = test: Time course of Distribution of Radioactivity in Mice blood after 3 mmol/kg dose of the Compound after 1 h; format: ADME, organism-based; conditions: in vivo; method in brief: as §1
Mus musculus [31] = test: Time course of Distribution of Radioactivity in Mice blood after 3 mmol/kg dose of the Compound after 24 h; format: ADME, organism-based; conditions: in vivo; method in brief: as §1
Mus musculus [32] = species on record: Mus musculus; test: Analgesic activity determined in mice using the Bradykinin-induced Writhing test; format: organism-based
Method in brief: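 Male CD1 mice (15–20 g), test drug given orally 15 min before bradykinin ip (4 μg in 0.2 mL sterile water), then a second bradykinin injection (0.2 μg/0.1 mL) 15 min later. Writhing was scored over the next 10 min, with control groups of 10 mice. ED50 was derived by log-probit analysis from at least five doses, with 95% limits.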

Mus musculus [33] = test: (§2) Hepatotoxicity in Swiss-Webster Mice Caused by compound at 500 mg/kg (i.p.) dose; format: functional; conditions: route intraperitoneal
Method in brief: (§3)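 Male Swiss-Webster mice (20 g), groups of 10, were given a single ip dose of drug in saline with no pretreatment. Survivors were decapitated at 24 h and counted. Plasma ALT was measured, and liver sections (formalin-fixed, paraffin, H&E) were scored for necrosis severity in survivors. Values are means ± SE.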

Mus musculus [34] = test: as §2; format: functional, organism-based; design: dose 500 mg/kg
Method in brief: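 Male Swiss-Webster mice (20 g), groups of 10, dosed ip in saline; some groups pretreated with phenobarbital (80 mg/kg ip at 72, 60, 48, 24 h), cobaltous chloride (30 mg/kg ip at 48, 36, 24, 12 h) or neat piperonyl butoxide (1360 mg/kg ip, 30 min before). Survivors killed at 24 h; plasma ALT measured, liver H&E sections scored for necrosis; means ± SE.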

Mus musculus [35] = test: Hepatotoxicity in Swiss-Webster Mice Caused by compound at 500 mg/kg (i.p.) dose; 9/10; format: functional; conditions: route intraperitoneal; method in brief: as §3
Mus musculus [36] = test: Time course of Distribution of Radioactivity in Mice blood after 3 mmol/kg dose of the Compound after 3 h; format: ADME, organism-based; conditions: in vivo; method in brief: as §1
Mus musculus [37] = test: Time course of Distribution of Radioactivity in Mice stomach after 3 mmol/kg dose of the Compound after 3 h; format: ADME, organism-based; conditions: in vivo; method in brief: as §1
Mus musculus [38] = test: Time course of Distribution of Radioactivity in Mice Liver after 3 mmol/kg dose of the Compound after 24 h; format: ADME, organism-based; conditions: in vivo; method in brief: as §1
Mus musculus [39] = test: Hepatotoxicity in Swiss-Webster Mice Caused by compound at 1000 mg/kg (i.p.) dose; 5/10; conditions: route intraperitoneal

CC(=O)N(C)c1ccc(O)cc1
Administered dose (Mus musculus [1]): 0.6%
Radioactivity (Mus musculus [2]): 0.6 nM equiv (mg of tissue)-1
Radioactivity (Mus musculus [3]): 3.73 nM equiv (mg of tissue)-1
Radioactivity (Mus musculus [4]): 0.05 nM equiv (mg of tissue)-1
Radioactivity (Mus musculus [5]): 0.49 nM equiv (mg of tissue)-1
Administered dose (Mus musculus [6]): 13.7%
Administered dose (Mus musculus [7]): 1.9%
Administered dose (Mus musculus [8]): 78.9%
Radioactivity (Mus musculus [9]): 1.03 nM equiv (mg of tissue)-1
Radioactivity (Mus musculus [10]): 0.01 nM equiv (mg of tissue)-1
Radioactivity (Mus musculus [11]): 0.05 nM equiv (mg of tissue)-1
Radioactivity (Mus musculus [12]): 0.03 nM equiv mg-1
Radioactivity (Mus musculus [13]): 74.5 nM equiv mg-1
Radioactivity (Mus musculus [14]): 3.17 nM equiv mg-1
Radioactivity (Mus musculus [15]): 0.61 nM equiv (mg of tissue)-1
Radioactivity (Mus musculus [16]): 1.52 nM equiv (mg of tissue)-1
Radioactivity (Mus musculus [17]): 2.17 nM equiv (mg of tissue)-1
Radioactivity (Mus musculus [18]): 1.78 nM equiv (mg of tissue)-1
Radioactivity (Mus musculus [19]): 0.03 nM equiv (mg of tissue)-1
Radioactivity (Mus musculus [20]): 0.13 nM equiv (mg of tissue)-1
Radioactivity (Mus musculus [21]): 1.58 nM equiv (mg of tissue)-1
Radioactivity (Mus musculus [22]): 0.03 nM equiv (mg of tissue)-1
Radioactivity (Mus musculus [23]): 0.13 nM equiv (mg of tissue)-1
Radioactivity (Mus musculus [24]): 0.21 nM equiv (mg of tissue)-1
Radioactivity (Mus musculus [25]): 0.08 nM equiv (mg of tissue)-1
Radioactivity (Mus musculus [26]): 3.16 nM equiv (mg of tissue)-1
Radioactivity (Mus musculus [27]): 7.67 nM equiv (ml of urine)-1
Radioactivity (Mus musculus [28]): 6978 nM equiv (ml of urine)-1
Radioactivity (Mus musculus [29]): 3200 nM equiv (ml of urine)-1
Radioactivity (Mus musculus [30]): 1855 nM equiv (ml of blood)-1
Radioactivity (Mus musculus [31]): 14.6 nM equiv (ml of blood)-1
ED50 (Mus musculus [32]): > 200 mg/kg
Hepatic necrosis in survivors (Mus musculus [33]): 0
Plasma ALT at 24 h (Mus musculus [34]): 27 mU ml-1 and 32 mU ml-1
Survivors at 24 h (Mus musculus [35]): 9
Radioactivity (Mus musculus [36]): 501 nM equiv (ml of blood)-1
Radioactivity (Mus musculus [37]): 0.87 nM equiv (mg of tissue)-1
Radioactivity (Mus musculus [38]): 0.05 nM equiv (mg of tissue)-1
Survivors at 24 h (Mus musculus [39]): 5

Source: ChEMBL document CHEMBL1123436, “Comparative toxicities and analgesic activities of three monomethylated analogues of acetaminophen” (J Med Chem, 1986)
